Molecules are shown by their SMILES.

The data set is described as follows: Toxicity liver stage against HepG2, at 10uM. The format is cell-based. More on the design: test concentration 10 uM, cell line HepG2-A16-CD81EGFP. The following applies: human, HepG2-A16-CD81EGFP cells; read-out: INHIBITION
In short, it runs like this:
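Uninfected HepG2-A16-CD81EGFP cells, 3 × 10^3 per well, 1536-well, plated on prespotted compound at 10 μM final, parasite-free screening media added to match infected plates; puromycin 10 μM positive, DMSO 0.5% negative; run in parallel with 48 h PbLuc assay at 37 °C, 5% CO2; viability by CellTiter-Glo luminescence, normalized to controls.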
Regarding `COC(=O)c1cnc2c(c(C)nn2C)c1OC`, the cytotoxicity at 10 µM worked out at 0.822%. With `C/N=C1/c2cc3cc(OC)ccc3n2CCN1Cc1ccccc1`, the cytotoxicity at 10 µM was 69.7%. The same measure for `COc1ccccc1OCCNc1snc(Cl)c1C#N`: 20.5%; for `NC(=O)c1cccc2nc([C@H]3CCN(Cc4ccccn4)C3)[nH]c12`: 4.32%. The same measure for `CCCc1nc2c(c(C)c(C)n2Cc2ccccn2)c(N)c1CC`: 23.3%; for `Cc1nccn1CC1CCN(C(=O)c2ccccc2)CC1`: -4.17%; for `O=C(Nc1cnccn1)[C@H]1COC[C@H]2CN(c3ncc(F)cn3)C[C@H]21`: -0.695%. Consider `COCC(=O)N1CCC2(CC1)COc1ccccc1S(=O)(=O)N(C)C2`, for which the cytotoxicity at 10 µM worked out at 9.7%. The same measure for `O=C(c1ccnnc1)N1CC[C@H](OCC2CC2)[C@@H]1Cc1ccncc1`: -1.43%. The same measure for `c1cnc(N2CCC3(COCc4cnc(N5CCOCC5)nc43)C2)nc1` (stereo unspecified): -1.72%; for `CC(C)CNC(=O)CC1(Cn2cnnn2)CCCCC1`: 11.1%; for `Cc1c(C)n(-c2ccccn2)c2nc3c(c(N)c12)CCCC3`: 7.18%. The same measure for `CCCc1nc(N2CCCC(C)C2)c2c(n1)c(C)nn2CC` (stereo unspecified): 15.6%. Consider `Cc1cccc2c1cnn2CCCNC(=O)C1CC1`, for which the cytotoxicity at 10 µM came to 5.01%. The same measure for `CCc1nccn1-c1nccnc1C1CCN(C(=O)COC)CC1`: -19.7%; for `Cc1ccc([C@]2(O)CC[C@H]3CN(Cc4ccncc4)C[C@H]32)nc1`: -31.5%. The same measure for `O=C(Cc1ccsc1)N1CCCC(c2n[nH]c3ncccc23)C1` (stereo unspecified): -6.8%; for `CNc1cc(C)nc(C2CN(Cc3cc[nH]n3)CCO2)c1` (stereo unspecified): -9.09%; for `N#CC(NC(=O)CCCOc1cccnc1)c1ccc(F)cc1F` (stereo unspecified): 8.23%. On to `CCc1ccc(C(=O)Nc2ccc3c(c2)N(C)CCN(C)C3)o1`, for which the cytotoxicity at 10 µM is -7.69%. With `Cc1ccc(-c2nc(CC(=O)NCC(C)N3CCOCC3)cs2)o1` (stereo unspecified), the cytotoxicity at 10 µM was -47.5%. As to `O=C(NCCn1ccnc1)C1COCC(=O)N1Cc1ccccc1` (stereo unspecified), the cytotoxicity at 10 µM came out at 8.19%. The same measure for `CCOCCN1CCN(CCc2ccc3c(c2)CCO3)CC1`: 4.1%; for `CCC(CC)(CNC(=O)OC(C)(C)C)NC(=O)c1cnccn1`: -8.56%; for `CS(=O)(=O)c1ccccc1N[C@@H]1c2ccccc2C[C@@H]1O`: -40.5%. For the molecule `CCCS(=O)(=O)N1CCC(c2ccc(OC)cc2)CC1`, the cytotoxicity at 10 µM was 2.02%. The same measure for `COc1cc(C)sc1C(=O)NCCC(=O)N(C)Cc1ccccc1`: -8.78%; for `CC(C)C(C)N(C)Cc1nnc(-c2ccco2)o1` (stereo unspecified): 2.65%. The same measure for `CCc1nc2c(s1)C(N(C)C(=O)c1csnn1)CCC2` (stereo unspecified): -3.71%. `Cc1cc(C)c(CCNC(=O)CN2CCCN(C(N)=O)CC2)c(C)c1`: the cytotoxicity at 10 µM is -0.819%. The same measure for `COc1ccc(CNC(=O)N2CCOCC2C2CC2)cc1C` (stereo unspecified): 10.4%; for `CN(C(=O)CN1CCCC1Cc1ccccc1)c1ccccc1` (stereo unspecified): 17.8%; for `O=C(CCn1cccn1)NCC(c1cccs1)N1CCCC1` (stereo unspecified): 7.02%. The same measure for `CC(C)c1noc(CN2CCC(c3nc4cc(Cl)ccc4o3)CC2)n1`: 1.81%; for `O=C(CSc1ccc2c(c1)OCCO2)NS(=O)(=O)c1ccccc1F`: 1.98%. The same measure for `Cc1cc(Cl)ccc1S(=O)(=O)NCC(C)N1CCN(C)CC1` (stereo unspecified): 8.35%; for `CN(Cc1ccc(Cl)s1)C(=O)Cn1nc(-c2ccc(F)cc2)oc1=O`: -20.4%. For `CC(C)Cc1noc(CN2CCCN(C(=O)c3cccc(Cl)c3)CC2)n1`, the cytotoxicity at 10 µM is -2.34%.

Regarding `c1cncc(CNc2cccc(OCCN3CCCCC3)c2)c1`, the cytotoxicity at 10 µM was -0.589%. Consider `COc1ccc(NC(=O)CSC(F)(F)F)cn1`, for which the cytotoxicity at 10 µM is -96.6%. The same measure for `O=C(CCN1C(=O)CCC1=O)Nc1ccc(Cl)cc1`: -2.79%. The same measure for `Cc1oc(-c2ccsc2)nc1CN1CCCC(c2ccnn2C)C1` (stereo unspecified): 10.7%. The same measure for `CCS(=O)(=O)NC(CCSC)C(=O)Nc1cc(F)ccc1C` (stereo unspecified): 6.29%; for `Cc1csc(CCCNc2ccc(S(N)(=O)=O)cc2C#N)n1`: -49%.

As to `CCn1cc(C2CCN(Cc3ccnc(N(C)C)c3)CC2)cn1`, the cytotoxicity at 10 µM is 11%.

For `CN(CCNS(C)(=O)=O)C(=O)c1ccc(Cl)c(Cl)c1`, the cytotoxicity at 10 µM is -52.4%. The same measure for `Cc1nsc(N2CCN(C(=O)Nc3cccc(F)c3)CC2)n1`: -18.3%; for `CC(CCN(C)C)NC(=O)c1cccc(C(F)(F)F)c1F` (stereo unspecified): -52.6%. The same measure for `CNC(=O)CN1CCOCC2(C1)CN(Cc1csnn1)CCO2` (stereo unspecified): -89.3%; for `Cc1cccc(CO[C@@H]2CC[C@H]3[C@H]2OCCN3Cc2ccoc2)n1`: -109%. The same measure for `Cc1cnc(N2CCC(c3ccncc3)CC2)nc1-c1ccnn1C`: 28.7%; for `CCC1CN(C(=O)c2ccc(O)cn2)CCC(=O)N1Cc1ccccc1` (stereo unspecified): 8.5%; for `CCNC(=O)[C@@H]1C[C@H](N)CN1Cc1ccc(Sc2ccc(C)cc2)o1`: -48.3%.

Consider `Cc1nnsc1CN1CC[C@@](O)(C2CCC2)[C@H](C)C1`, for which the cytotoxicity at 10 µM came to 11.8%. The same measure for `Cc1ccc(C(=O)NCCC2CN(C3CCCC3)CCO2)c(C)c1` (stereo unspecified): -3.76%. Take `CCn1cc(CN2CCC(C3CCN(C)CC3)CC2)cc1C#N`: the cytotoxicity at 10 µM is -0.0399%. As to `NC(=O)c1ccc(CN2C(=O)C3(CCNCC3)Nc3ccccc32)cc1`, the cytotoxicity at 10 µM is -6.38%. The same measure for `O=S(=O)(N[C@H]1CC[C@H]1NC1Cc2ccccc2C1)c1cccnc1`: 1.24%. Consider `N#Cc1ccnc(N2CCC(NCCN3CCOCC3)CC2)c1`, for which the cytotoxicity at 10 µM was -43.4%. The same measure for `O=C(NCCN1CCCC1)Nc1cc(C(=O)N2CCOCC2)ccc1Cl`: -44.2%; for `NC(=O)CCC1CCCN(Cc2cnc(N3CCCCC3)nc2)C1` (stereo unspecified): -11.1%; for `COc1cc(C)ccc1OCc1nc(C(=O)N2CCCO2)co1`: -45.9%. The same measure for `Cc1nccn1CC1CCCN(Cc2ccc(-c3cccnc3)cc2)C1` (stereo unspecified): 2.97%; for `Cc1n[nH]c(CN2CCN(c3ncnc4scc(C)c34)CC2)c1Cl`: 58.4%; for `CCc1nc2c(NCC3COc4cc(OC)ccc4C3)ncnc2o1` (stereo unspecified): 40.9%. With `N#CC1CCCN(c2ncnc3c2CCN(Cc2ccccc2)CC3)C1` (stereo unspecified), the cytotoxicity at 10 µM was -3.64%. The same measure for `COc1ccc(C(C)NC(=O)C2CCN(S(C)(=O)=O)CC2)cc1C` (stereo unspecified): -7.5%; for `CS(=O)(=O)c1ccc(NC(=O)N2C[C@H](O)[C@@H](N3CCOCC3)C2)cc1`: -46%. The same measure for `Cc1nc2c(NCC(C)N(C)c3ccccc3)ncnc2o1` (stereo unspecified): 4.73%; for `N#Cc1cc2c(nc1SCc1cc(O)nc(O)n1)CCCCC2`: 4.97%; for `CC(C)c1cc(C(=O)N(C)Cc2cccc3ncccc23)n(C)n1`: 12.3%. The same measure for `N#Cc1cc(F)ccc1CN1CCCC1Cn1cccn1` (stereo unspecified): 2.01%; for `COC(=O)c1ccc(N2CCN(C(=O)c3cnc(C)cn3)C(C)C2)cc1` (stereo unspecified): 3.09%; for `Cc1cnn(CCNCC(O)COc2ccc(Cl)cc2Cl)c1` (stereo unspecified): -1.76%. For the molecule `CC(C)c1n[nH]c(C(=O)Nc2ccccn2)c1Br`, the cytotoxicity at 10 µM was -31.7%. Turning to `Cc1cccc(NC2CCN(C(=O)Nc3ccc(F)c(F)c3)CC2)n1`, the cytotoxicity at 10 µM worked out at 9.59%. The same measure for `CC(=O)Nc1nc(C(=O)N2CCCC(n3cncn3)C2)cs1` (stereo unspecified): -2.02%; for `N#Cc1cccc(CN2CCN(Cc3cscn3)CC2)c1`: 1.16%.

As to `Clc1ccc2cccnc2c1CN1CCCC1Cn1cncn1` (stereo unspecified), the cytotoxicity at 10 µM stood at 3.91%. The same measure for `Cc1cccc(C2(CNC(=O)CCNS(C)(=O)=O)CCCC2)c1`: -5.92%; for `Cc1nc(Nc2ncc(C)s2)cc(C2CCCN2)n1` (stereo unspecified): 82%; for `Cc1nc(CN2C[C@@H]3CCCO[C@@H]3[C@H](N(C)C(C)C)C2)cs1`: 6.86%.

In the case of `Cc1cccc(CN2CCC3(CC2)CN(c2cnn(C)c2)C(=O)CO3)n1`, the cytotoxicity at 10 µM is 3.94%. The same measure for `Cc1nc(CN2CCC3(CCN(C(=O)c4ccoc4C)CC3)C2)cs1`: -5.19%; for `COc1cccc(-c2noc(C3CCN(Cc4ccc(C)cc4)C3)n2)c1` (stereo unspecified): -5.89%; for `CCCN1CCCn2c(nc(CNC(=O)c3nccn3C)cc2=O)C1`: 9.73%. The same measure for `CS(=O)(=O)N1CCC2(CC1)CC(NCc1ccco1)c1ccccc12` (stereo unspecified): -110%; for `c1cnc(N2CCOCC3(CCCN(Cc4cccs4)C3)C2)nc1` (stereo unspecified): -68.3%; for `CN1C[C@H]2N(c3ncccn3)CCC[C@@]2(C(=O)NCC2CC2)C1`: -103%. The same measure for `CCOCC1CN(Cc2cnn(C)c2)Cc2nn(CC3CC3)cc21` (stereo unspecified): -75.9%; for `Cc1noc(C)c1CN1CCOCC12CCN(c1nccs1)CC2`: -104%; for `O=C1COC2(CCN(Cc3cccs3)CC2)CN1c1cncnc1`: -124%. With `CS(=O)(=O)NC[C@]12COC[C@H]1CN(CC1CCC1)C2`, the cytotoxicity at 10 µM was -110%. The same measure for `Cc1ccc2c(c1)CN(C(=O)c1cnc(C)cn1)C(CN(C)C)CO2` (stereo unspecified): -22.3%; for `Fc1ccc(CN2CCO[C@H]3[C@H](OCC4CCCC4)CC[C@@H]32)cc1`: 37.9%. Turning to `O=c1c(=CS(=O)(=O)Nc2ccc(Br)cc2)[nH]c(=O)n2cccc12`, the cytotoxicity at 10 µM is -9.95%.

The record behind these values is ChEMBL document CHEMBL4513216, “Probing the Open Global Health Chemical Diversity Library for Multistage-Active Starting Points for Next-Generation Antimalarials” (ACS Infect Dis, 2020).
